Laboratory results from ChEMBL document CHEMBL1629563, “Pharmacokinetic and safety evaluation of BILR 355, a second-generation nonnucleoside reverse transcriptase inhibitor, in healthy volunteers” (Antimicrob Agents Chemother, 2008).

Key:
Homo sapiens [1] = test: Toxicity in healthy human assessed as occurrence of migraine at 12.5 mg, po administered as single dose relative to control; assay type: organism-based; details: in vivo
Homo sapiens [2] = test: Toxicity in healthy human assessed as occurrence of increase in alanine aminotransferase level at 75 mg, po administered as single dose relative to control; assay type: organism-based; details: in vivo
Homo sapiens [3] = test: Toxicity in healthy human assessed as occurrence of palpitations at 25 mg, po administered as single dose relative to control; assay type: organism-based; details: in vivo
Homo sapiens [4] = test: Toxicity in healthy human assessed as occurrence of palpitations at 75 mg, po administered as single dose relative to control; assay type: organism-based; details: in vivo
Homo sapiens [5] = test: Toxicity in healthy human assessed as occurrence of herpes simplex at 5 mg, po administered as single dose relative to control; assay type: organism-based; details: in vivo
Homo sapiens [6] = test: Toxicity in healthy human assessed as occurrence of herpes simplex at 100 mg, po administered as single dose relative to control; assay type: organism-based; details: in vivo
[7] = Mean residence time in healthy human at 75 mg, po administered as single dose coadministered with 100 mg of ritonavir; assay type: ADME, organism-based; details: in vivo
[8] = Apparent volume of distribution in terminal phase in healthy human at 37.5 mg, po administered as single dose coadministered with 100 mg of ritonavir; assay type: ADME, organism-based; details: in vivo, read-out: Vz/F
Summary of the method: (§1)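 Healthy male volunteers, fasted overnight, got one oral dose of BILR 355 in PEG solution with 200 ml water. Ritonavir 100 mg was given 10 h before and again with the dose. Plasma was sampled (EDTA) from predose to 144 h and assayed by validated LC-MS/MS. Cmax and Vz/F came from noncompartmental analysis. Vss/F = CL/F·(MRTp.o. − 1/Ka), with Ka from compartmental modelling.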

[9] = Apparent volume of distribution at steady state in healthy human at 25 mg, po administered as single dose coadministered with 100 mg of ritonavir; assay type: ADME, organism-based; details: in vivo, read-out: Vss/F; summary of the method: as §1
[10] = Drug excretion in healthy human urine assessed as unchanged drug at 75 mg, po administered as single dose coadministered with 100 mg of ritonavir by high-pressure liquid chromatography-tandem mass spectrometry/mass spectrometry method; assay type: ADME, organism-based; details: read-out: Drug uptake
Summary of the method: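 Ritonavir 100 mg was given 10 h before and with one oral dose of BILR 355 in PEG solution. Urine was collected by weight as predose blank, then 0-6, 6-24 and 24-72 h, stored at −20°C and assayed by LC-MS/MS. fe = unchanged drug excreted (Ae) as a percentage of dose. Line 50: high-fat breakfast 30 min before dosing.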

Homo sapiens [11] = test: Ratio of AUC (0 to infinity) in human at 50 mg, po in presence of 100 mg of ritonavir to AUC (0 to infinity) in human at 50 mg, po; assay type: ADME, organism-based; details: in vivo
Homo sapiens [12] = test: Toxicity in healthy human assessed as occurrence of aphthous stomatitis at 50 mg, po administered as single dose coadministered with 100 mg of ritonavir; assay type: organism-based; details: in vivo
Homo sapiens [13] = test: Toxicity in healthy human assessed as occurrence of aphthous stomatitis at 100 mg, po administered as single dose; assay type: organism-based; details: in vivo
Homo sapiens [14] = test: Toxicity in healthy human assessed as occurrence of diarrhea at 12.5 mg, po administered as single dose coadministered with 100 mg of ritonavir; assay type: organism-based; details: in vivo
Homo sapiens [15] = test: Toxicity in healthy human assessed as occurrence of fatigue at 50 mg, po administered as single dose coadministered with 100 mg of ritonavir; assay type: organism-based; details: in vivo
Homo sapiens [16] = test: Toxicity in healthy human assessed as occurrence of maculopapular rash at 5 mg, po administered as single dose coadministered with 100 mg of ritonavir; assay type: organism-based; details: in vivo
[17] = AUC (0 to infinity) in healthy human at 50 mg, po administered as single dose; assay type: ADME, organism-based; parameters: dose 50 mg, time infinity, route oral; details: plasma
Summary of the method: (§2)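 Healthy male volunteers, six active plus two placebo per dose group, single oral dose in PEG solution with 200 ml water after overnight fast; breakfast 60 to 90 min post-dose. EDTA plasma sampled predose to 144 h. Assayed by validated LC-MS/MS after protein precipitation. Noncompartmental analysis, AUC by linear up/log down trapezoidal rule; Vss = CL/F·(MRTp.o. − 1/Ka).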

[18] = Tmax in healthy human at 25 mg, po administered as single dose; assay type: ADME, organism-based; details: in vivo
Homo sapiens [19] = test: Ratio of Cmax in human at 12.5 mg, po in presence of 100 mg of ritonavir to Cmax in human at 12.5 mg, po; assay type: ADME, organism-based; details: in vivo
[20] = Mean residence time in healthy human at 25 mg, po administered as single dose; assay type: ADME, organism-based; details: in vivo
[21] = Apparent volume of distribution in terminal phase in healthy human at 25 mg, po administered as single dose; assay type: ADME, organism-based; details: in vivo, read-out: Vz/F
Summary of the method: (§3)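 Single fasting oral dose of BILR 355 in PEG solution with 200 ml tap water, given to healthy males. Standard breakfast came 60-90 min after the dose. EDTA plasma was sampled predose to 144 h, stored below −18°C and assayed by LC-MS/MS after protein precipitation. Noncompartmental analysis gave Vz/F. Vss/F = CL/F·(MRTp.o. − 1/Ka), with Ka from compartmental modelling.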

[22] = Apparent volume of distribution at steady state in healthy human at 75 mg, po administered as single dose; assay type: ADME, organism-based; details: in vivo, read-out: Vss/F; summary of the method: as §3
[23] = Apparent volume of distribution at steady state in healthy human at 100 mg, po administered as single dose; assay type: ADME, organism-based; details: in vivo, read-out: Vss/F; summary of the method: as §2
[24] = Drug excretion in healthy human urine assessed as unchanged drug at 25 mg, po administered as single dose by high-pressure liquid chromatography-tandem mass spectrometry/mass spectrometry method; assay type: ADME, organism-based; details: read-out: Drug uptake
Summary of the method: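 Urine was collected by weight after one oral dose of BILR 355 in PEG solution in fasted healthy males. Intervals were predose blank, 0-6, 6-24 and 24-72 h, with the bladder voided before each. Aliquots were stored at −20°C and assayed by LC-MS/MS. fe = amount of unchanged drug excreted (Ae) as a percentage of the administered dose.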

[25] = AUC (0 to infinity) in healthy human at 75 mg, po administered as single dose coadministered with 100 mg of ritonavir; assay type: ADME, organism-based; parameters: dose 75 mg, route oral, time infinity; details: plasma
Summary of the method: (§4)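 Healthy male volunteers, fasted. Ritonavir 100 mg given 10 h before and again together with single oral BILR 355 in PEG solution. EDTA plasma sampled predose to 144 h. LC-MS/MS assay after protein precipitation. Noncompartmental analysis, AUC by linear up/log down trapezoidal rule; Vss = CL/F·(MRTp.o. − 1/Ka).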

[26] = AUC (0 to last) in healthy human at 12.5 mg, po administered as single dose coadministered with 100 mg of ritonavir; assay type: ADME, organism-based; parameters: dose 12.5 mg, time 0 - last, route oral; details: plasma; summary of the method: as §4
[27] = Half life in healthy human at 25 mg, po administered as single dose coadministered with 100 mg of ritonavir; assay type: ADME, organism-based; details: in vivo
Homo sapiens [28] = test: Toxicity in healthy human assessed as occurrence of headache at 12.5 mg, po administered as single dose relative to control; assay type: organism-based; details: in vivo
Homo sapiens [29] = test: Toxicity in healthy human assessed as occurrence of headache at 50 mg, po administered as single dose relative to control; assay type: organism-based; details: in vivo

Compound CCN1c2ncc(CCOc3cc[n+]([O-])c4ccccc34)cc2C(=O)N(C)c2cccnc21 [BILR 355] has an Activity (Homo sapiens [1]) of 0%, an Activity (Homo sapiens [2]) of 0% and an Activity (Homo sapiens [3]) of 0%. For the same compound, the Activity (Homo sapiens [4]) was 16.7%, the Activity (Homo sapiens [5]) was 16.7% and the Activity (Homo sapiens [6]) was 0%. The MRT [7] was 17.4 h, the Vd/F [8] was 104 L and the Vd/F [9] was 102 L. For the same compound, the dose excreted [10] was 5.44%, the Ratio (Homo sapiens [11]) was 15.5 and the Activity (Homo sapiens [12]) was 0%. The Activity (Homo sapiens [13]) was 0%, the Activity (Homo sapiens [14]) was 0% and the Activity (Homo sapiens [15]) was 0%. The Activity (Homo sapiens [16]) was 0%, the AUC(0-inf) [17] was 419 ng·h/mL and the Tmax [18] was 0.833 h. The Ratio (Homo sapiens [19]) was 5, the MRT [20] was 4.52 h and the Vd/F [21] was 1040 L. The Vd/F [22] was 608 L, the Vd/F [23] was 163 L and the dose excreted [24] was 0.405%. The AUC(0-inf) [25] was 12300 ng·h/mL, the AUC(0-t) [26] was 1680 ng·h/mL and the half-life [27] was 11.5 h. It also gave an Activity (Homo sapiens [28]) of 0% and an Activity (Homo sapiens [29]) of 16.7%.
